Measurements: ChEMBL document CHEMBL1781906, “New quinolin-4-yl-1,2,3-triazoles carrying amides, sulphonamides and amidopiperazines as potential antitubercular agents” (2011)
≈ marks a conversion by molar mass, not a printed value.

Tests used:
Assay type in all cases: functional
[1] = system: Mycolicibacterium smegmatis; assay: Antimycobacterial activity against Mycobacterium smegmatis ATCC 19420 after 7 days by resazurin method; details: ATCC 19420, 168 h
Method in brief: (§1)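 MIC was determined by resazurin microplate assay. Resazurin turns from blue to pink when reduced by viable cells, and wells with no colour change were scored as inhibited. Isoniazid and rifampicin were reference drugs.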

[2] = system: Mycobacterium tuberculosis; assay: Antimycobacterial activity against Mycobacterium tuberculosis H37Rv ATCC 27294 after 7 days by resazurin method; details: H37Rv ATCC 27294, 168 h
Method in brief: (§2)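 H37Rv was grown in Middlebrook 7H9 broth with 10% OADC, diluted to McFarland 2 in the same medium, and added to fresh medium in 96-well plates with compound. Compounds were tested at 1, 10 and 100. The dye turned pink in controls after […] at 37 °C.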

Klebsiella pneumoniae = assay: Antibacterial activity against Klebsiella pneumoniae after 18 to 24 hrs by […]
[3] = system: Mycobacterium tuberculosis; assay: Antimycobacterial activity against Mycobacterium tuberculosis H37Rv ATCC 27294 assessed as inhibition of bacterial growth at 1 to 100 ug/ml after 7 days by resazurin method; method in brief: as §2
Escherichia coli = assay: Antibacterial activity against Escherichia coli ATCC 25922 after 18 to 24 hrs by […]
[4] = system: Mycolicibacterium fortuitum; assay: Antimycobacterial activity against Mycobacterium fortuitum ATCC 19542 after 7 days by resazurin method; details: ATCC 19542, 168 h; method in brief: as §1
Pseudomonas aeruginosa = assay: Antibacterial activity against Pseudomonas aeruginosa ATCC 27853 after 18 to 24 hrs by […]
Streptococcus pyogenes = assay: Antibacterial activity against Streptococcus pyogenes after 18 to 24 hrs by serial plate dilution method
Staphylococcus aureus = assay: Antibacterial activity against Staphylococcus aureus ATCC 25923 after 18 to 24 hrs by serial plate dilution method

COc1ccc2nc(C)cc(-n3cc(CNS(=O)(=O)c4ccc(C)cc4)nn3)c2c1
MIC [1]: 100 µg/mL (≈ 236 µM) | MIC [2]: 10 µg/mL (≈ 23.6 µM) | MIC (Klebsiella pneumoniae): 6.25 µg/mL (≈ 14.8 µM) | inhibition (INH) [3]: 85% | MIC (Escherichia coli): 6.25 µg/mL (≈ 14.8 µM) | MIC [4]: 100 µg/mL (≈ 236 µM) | MIC (Pseudomonas aeruginosa): 6.25 µg/mL (≈ 14.8 µM) | MIC (Streptococcus pyogenes): 6.25 µg/mL (≈ 14.8 µM) | MIC (Staphylococcus aureus): 3.12 µg/mL (≈ 7.37 µM)

COc1ccc(S(=O)(=O)NCc2cn(-c3cc(C)nc4ccc(OC)cc34)nn2)cc1
MIC [1]: 10 µg/mL (≈ 22.8 µM) | MIC [2]: 0.625 µg/mL (≈ 1.42 µM) | MIC (Klebsiella pneumoniae): 1.6 µg/mL (≈ 3.64 µM) | inhibition (INH) [3]: 90% | MIC (Escherichia coli): 3.12 µg/mL (≈ 7.1 µM) | MIC [4]: 10 µg/mL (≈ 22.8 µM) | MIC (Pseudomonas aeruginosa): 1.6 µg/mL (≈ 3.64 µM) | MIC (Streptococcus pyogenes): 1.6 µg/mL (≈ 3.64 µM) | MIC (Staphylococcus aureus): 6.25 µg/mL (≈ 14.2 µM)

CCc1ccc(S(=O)(=O)NCc2cn(-c3cc(C)nc4ccc(OC)cc34)nn2)cc1
MIC [1]: 100 µg/mL (≈ 229 µM) | MIC [2]: 100 µg/mL (≈ 229 µM) | MIC (Klebsiella pneumoniae): 6.25 µg/mL (≈ 14.3 µM) | MIC (Escherichia coli): 6.25 µg/mL (≈ 14.3 µM) | MIC [4]: 100 µg/mL (≈ 229 µM) | MIC (Pseudomonas aeruginosa): 12.5 µg/mL (≈ 28.6 µM) | MIC (Streptococcus pyogenes): 6.25 µg/mL (≈ 14.3 µM) | MIC (Staphylococcus aureus): 6.25 µg/mL (≈ 14.3 µM)

COc1ccc2nc(C)cc(-n3cc(CNS(=O)(=O)c4ccccc4)nn3)c2c1
MIC [1]: 100 µg/mL (≈ 244 µM) | MIC [2]: 100 µg/mL (≈ 244 µM) | MIC (Klebsiella pneumoniae): 6.25 µg/mL (≈ 15.3 µM) | MIC (Escherichia coli): 6.25 µg/mL (≈ 15.3 µM) | MIC [4]: 100 µg/mL (≈ 244 µM) | MIC (Pseudomonas aeruginosa): 6.25 µg/mL (≈ 15.3 µM) | MIC (Streptococcus pyogenes): 6.25 µg/mL (≈ 15.3 µM) | MIC (Staphylococcus aureus): 12.5 µg/mL (≈ 30.5 µM)

COc1ccc2nc(C)cc(-n3cc(CN4CCN(C(=O)C5CC5)CC4)nn3)c2c1
MIC [1]: 100 µg/mL (≈ 246 µM) | MIC [2]: 5 µg/mL (≈ 12.3 µM) | MIC (Klebsiella pneumoniae): 0.2 µg/mL (≈ 0.492 µM) | inhibition (INH) [3]: 90% | MIC (Escherichia coli): 0.4 µg/mL (≈ 0.984 µM) | MIC [4]: 100 µg/mL (≈ 246 µM) | MIC (Pseudomonas aeruginosa): 0.4 µg/mL (≈ 0.984 µM) | MIC (Streptococcus pyogenes): 0.4 µg/mL (≈ 0.984 µM) | MIC (Staphylococcus aureus): 0.8 µg/mL (≈ 1.97 µM)

COc1ccc2nc(C)cc(-n3cc(CN4CCN(C(=O)C5CCC5)CC4)nn3)c2c1
MIC [1]: 100 µg/mL (≈ 238 µM) | MIC [2]: 10 µg/mL (≈ 23.8 µM) | MIC (Klebsiella pneumoniae): 3.12 µg/mL (≈ 7.42 µM) | inhibition (INH) [3]: 90% | MIC (Escherichia coli): 1.6 µg/mL (≈ 3.8 µM) | MIC [4]: 100 µg/mL (≈ 238 µM) | MIC (Pseudomonas aeruginosa): 0.8 µg/mL (≈ 1.9 µM) | MIC (Streptococcus pyogenes): 1.6 µg/mL (≈ 3.8 µM) | MIC (Staphylococcus aureus): 1.6 µg/mL (≈ 3.8 µM)

COc1ccc2nc(C)cc(-n3cc(CN4CCN(C(=O)c5ccc(F)cc5)CC4)nn3)c2c1
MIC [1]: 1 µg/mL (≈ 2.17 µM) | MIC [2]: 1 µg/mL (≈ 2.17 µM) | MIC (Klebsiella pneumoniae): 0.8 µg/mL (≈ 1.74 µM) | inhibition (INH) [3]: 90% | MIC (Escherichia coli): 0.8 µg/mL (≈ 1.74 µM) | MIC [4]: 10 µg/mL (≈ 21.7 µM) | MIC (Pseudomonas aeruginosa): 1.6 µg/mL (≈ 3.47 µM) | MIC (Streptococcus pyogenes): 0.4 µg/mL (≈ 0.869 µM) | MIC (Staphylococcus aureus): 0.8 µg/mL (≈ 1.74 µM)

COc1ccc2nc(C)cc(-n3cc(CN4CCN(C(=O)c5ccccc5F)CC4)nn3)c2c1
MIC [1]: 5 µg/mL (≈ 10.9 µM) | MIC [2]: 1 µg/mL (≈ 2.17 µM) | MIC (Klebsiella pneumoniae): 1.6 µg/mL (≈ 3.47 µM) | inhibition (INH) [3]: 90% | MIC (Escherichia coli): 1.6 µg/mL (≈ 3.47 µM) | MIC [4]: 100 µg/mL (≈ 217 µM) | MIC (Pseudomonas aeruginosa): 3.12 µg/mL (≈ 6.78 µM) | MIC (Streptococcus pyogenes): 0.4 µg/mL (≈ 0.869 µM) | MIC (Staphylococcus aureus): 0.8 µg/mL (≈ 1.74 µM)

COc1ccc2nc(C)cc(-n3cc(CN4CCN(C(=O)c5ccccc5Cl)CC4)nn3)c2c1
MIC [1]: 100 µg/mL (≈ 210 µM) | MIC [2]: 10 µg/mL (≈ 21 µM) | MIC (Klebsiella pneumoniae): 3.12 µg/mL (≈ 6.54 µM) | MIC (Escherichia coli): 6.25 µg/mL (≈ 13.1 µM) | MIC [4]: 100 µg/mL (≈ 210 µM) | MIC (Pseudomonas aeruginosa): 3.12 µg/mL (≈ 6.54 µM) | MIC (Streptococcus pyogenes): 3.12 µg/mL (≈ 6.54 µM) | MIC (Staphylococcus aureus): 3.12 µg/mL (≈ 6.54 µM)

CCc1ccc(C(=O)N2CCN(Cc3cn(-c4cc(C)nc5ccc(OC)cc45)nn3)CC2)cc1
MIC [1]: 100 µg/mL (≈ 213 µM) | MIC [2]: 100 µg/mL (≈ 213 µM) | MIC (Klebsiella pneumoniae): 3.12 µg/mL (≈ 6.63 µM) | MIC (Escherichia coli): 3.12 µg/mL (≈ 6.63 µM) | MIC [4]: 100 µg/mL (≈ 213 µM) | MIC (Pseudomonas aeruginosa): 6.25 µg/mL (≈ 13.3 µM) | MIC (Streptococcus pyogenes): 6.25 µg/mL (≈ 13.3 µM) | MIC (Staphylococcus aureus): 6.25 µg/mL (≈ 13.3 µM)

COc1ccc2nc(C)cc(-n3cc(CN4CCN(C(=O)c5ccc(C)cc5)CC4)nn3)c2c1
MIC [1]: 100 µg/mL (≈ 219 µM) | MIC [2]: 100 µg/mL (≈ 219 µM) | MIC (Klebsiella pneumoniae): 12.5 µg/mL (≈ 27.4 µM) | MIC (Escherichia coli): 6.25 µg/mL (≈ 13.7 µM) | MIC [4]: 100 µg/mL (≈ 219 µM) | MIC (Pseudomonas aeruginosa): 12.5 µg/mL (≈ 27.4 µM) | MIC (Streptococcus pyogenes): 6.25 µg/mL (≈ 13.7 µM) | MIC (Staphylococcus aureus): 6.25 µg/mL (≈ 13.7 µM)

COc1ccc(C(=O)N2CCN(Cc3cn(-c4cc(C)nc5ccc(OC)cc45)nn3)CC2)cc1
MIC [1]: 5 µg/mL (≈ 10.6 µM) | MIC [2]: 0.625 µg/mL (≈ 1.32 µM) | MIC (Klebsiella pneumoniae): 1.6 µg/mL (≈ 3.39 µM) | inhibition (INH) [3]: 90% | MIC (Escherichia coli): 0.4 µg/mL (≈ 0.846 µM) | MIC [4]: 10 µg/mL (≈ 21.2 µM) | MIC (Pseudomonas aeruginosa): 3.12 µg/mL (≈ 6.6 µM) | MIC (Streptococcus pyogenes): 1.6 µg/mL (≈ 3.39 µM) | MIC (Staphylococcus aureus): 0.8 µg/mL (≈ 1.69 µM)

COc1ccc2nc(C)cc(-n3cc(CN4CCN(C(=O)c5ccccc5)CC4)nn3)c2c1
MIC [1]: 100 µg/mL (≈ 226 µM) | MIC [2]: 10 µg/mL (≈ 22.6 µM) | MIC (Klebsiella pneumoniae): 0.4 µg/mL (≈ 0.904 µM) | inhibition (INH) [3]: 85% | MIC (Escherichia coli): 0.4 µg/mL (≈ 0.904 µM) | MIC [4]: 100 µg/mL (≈ 226 µM) | MIC (Pseudomonas aeruginosa): 0.4 µg/mL (≈ 0.904 µM) | MIC (Streptococcus pyogenes): 0.8 µg/mL (≈ 1.81 µM) | MIC (Staphylococcus aureus): 0.8 µg/mL (≈ 1.81 µM)

O=C(O)c1cn(C2CC2)c2cc(N3CCNCC3)c(F)cc2c1=O [CIPROFLOXACIN]
MIC (Klebsiella pneumoniae): 0.05 µg/mL (≈ 0.151 µM) | MIC (Pseudomonas aeruginosa): 0.4 µg/mL (≈ 1.21 µM) | MIC (Streptococcus pyogenes): 0.4 µg/mL (≈ 1.21 µM) | MIC (Staphylococcus aureus): 1 µg/mL (≈ 3.02 µM)

NNC(=O)c1ccncc1 [ISONIAZID]
MIC [1]: 50 µg/mL (≈ 365 µM) | MIC [2]: 0.7 µg/mL (≈ 5.1 µM) | inhibition (INH) [3]: 95% | MIC [4]: 12.5 µg/mL (≈ 91.1 µM)

CO[C@H]1/C=C/O[C@@]2(C)Oc3c(C)c(O)c4c(O)c(c(/C=N/N5CCN(C)CC5)c(O)c4c3C2=O)NC(=O)/C(C)=C\C=C\[C@H](C)[C@H](O)[C@@H](C)[C@@H](O)[C@@H](C)[C@H](OC(C)=O)[C@@H]1C [RIFAMPIN]
MIC [1]: 1.5 µg/mL (≈ 1.82 µM) | MIC [2]: 0.5 µg/mL (≈ 0.608 µM) | inhibition (INH) [3]: 95% | MIC [4]: 1.5 µg/mL (≈ 1.82 µM)
